Test results: ChEMBL document CHEMBL1125287, “Synthesis and antifolate evaluation of the 10-propargyl derivatives of 5-deazafolic acid, 5-deazaaminopterin, and 5-methyl-5-deazaaminopterin” (J Med Chem, 1992)
Blank lines part the entries; values can stand above or below the compound they belong to.

How the values were obtained:
HL-60 = assay: The compound was tested for its growth inhibitory activity against HL60 cells.; type: functional, cell-based; conditions: Homo sapiens
L1210 [1] = assay: The compound was tested for its growth inhibitory activity against L1210 cells; type: functional, cell-based; conditions: Mus musculus
CCRF S-180 = assay: The compound was tested for its growth inhibitory activity against S180 cells.; type: functional, cell-based; conditions: Mus musculus
Thymidylate synthase [2] = molecular target: T1, Thymidylate synthase (Homo sapiens, UniProt P04818); assay: The compound was tested for its inhibitory activity against thymidylate synthase(TS) derived from H35F/F cells.
Thymidylate synthase [3] = molecular target: T1, Thymidylate synthase; assay: The compound was tested for its inhibitory activity against thymidylate synthase(TS) derived from K562 cells.; type: cell-based
L1210 [4] = assay: Km value for its transport after influx into L1210 cells; type: functional, cell-based; conditions: Mus musculus
Mus musculus [5] = assay: Antitumor effect (3 mg/kg) against EO771 mammary adenocarcinoma in mice measured as Average weight change on day 14.; type: functional
In short: (§1)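 Mice implanted with EO771 mammary adenocarcinoma were dosed once daily for 5 days, starting 1 day after tumor implantation, with 10 mice per group. On day 7 and day 14 the following were recorded: average body weight change in grams, toxic deaths, tumor-free animals and average tumor volume. Volume was calculated as 4/3πr³ in mm³, and T/C is treated/control volume.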

Mus musculus [6] = assay: Antitumor effect (3 mg/kg) against EO771 mammary adenocarcinoma in mice measured as Average weight change on day 7.; type: functional; in short: as §1
Mus musculus [7] = assay: Antitumor effect (3 mg/kg) against EO771 mammary adenocarcinoma in mice measured as toxic deaths out of 10 mice tested; type: functional
In short: (§2)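 EO771 mammary adenocarcinoma implanted in mice, 10 animals per group. Dosing was once daily for 5 days, starting 1 day after tumor implantation. Toxic deaths were counted over the total on the evaluation day (day 7 or day 14), together with average weight change, tumor volume (4/3πr³, treated/control) and tumor-free animals.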

Mus musculus [8] = assay: Antitumor effect (3 mg/kg) against EO771 mammary adenocarcinoma in mice measured as Tumor free/total on day 14; type: functional; in short: as §1
Mus musculus [9] = assay: Antitumor effect (3 mg/kg) against EO771 mammary adenocarcinoma in mice measured as Tumor free/total on day 7.; type: functional; in short: as §1
Mus musculus [10] = assay: Antitumor effect (3 mg/kg) against EO771 mammary adenocarcinoma in mice measured as T/C(treated/control) on day 14.; type: functional; in short: as §1
Mus musculus [11] = assay: Antitumor effect (3 mg/kg) against EO771 mammary adenocarcinoma in mice measured as T/C(treated/control) on day 7.; type: functional; in short: as §1
L1210 [12] = assay: k value for its transport after efflux through L1210 cells; type: functional, Mus musculus
Mus musculus [13] = assay: Antitumor effect (3 mg/kg) against EO771 mammary adenocarcinoma in mice measured as Toxic deaths/total on day 14.; type: functional; in short: as §2
Dihydrofolate reductase = molecular target: T2, Dihydrofolate reductase (Mus musculus, UniProt P00375); assay: The compound was tested for its inhibitory activity against dihydrofolate reductase(DHFR) derived from L1210 cells.; type: cell-based
T2 sequence (P00375 whole entry): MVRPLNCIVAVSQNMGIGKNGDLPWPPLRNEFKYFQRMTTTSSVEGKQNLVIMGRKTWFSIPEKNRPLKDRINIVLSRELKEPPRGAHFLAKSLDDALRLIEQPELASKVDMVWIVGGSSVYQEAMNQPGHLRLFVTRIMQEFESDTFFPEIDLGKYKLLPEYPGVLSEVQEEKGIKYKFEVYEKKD

Mus musculus [14] = assay: Antitumor effect (36 mg/kg) against EO771 mammary adenocarcinoma in mice measured as average weight change on day 14.; type: functional; in short: as §1
Mus musculus [15] = assay: Antitumor effect (36 mg/kg) against EO771 mammary adenocarcinoma in mice measured as Tumor free/total on day 14.; type: functional; in short: as §1
Mus musculus [16] = assay: Antitumor effect (36 mg/kg) against EO771 mammary adenocarcinoma in mice measured as Tumor free/total on day 7.; type: functional; in short: as §1
Mus musculus [17] = assay: Antitumor effect (36 mg/kg) against EO771 mammary adenocarcinoma in mice measured as T/C(treated/control) on day 14.; type: functional; in short: as §1
Mus musculus [18] = assay: Antitumor effect (36 mg/kg) against EO771 mammary adenocarcinoma in mice measured as T/C(treated/control) on day 7.; type: functional; in short: as §1
Mus musculus [19] = assay: Antitumor effect (36 mg/kg) against EO771 mammary adenocarcinoma in mice measured as Toxic deaths/total on day 14.; type: functional; in short: as §2
Mus musculus [20] = assay: Antitumor effect (36 mg/kg) against EO771 mammary adenocarcinoma in mice measured as toxic deaths out of 10 mice tested; type: functional; in short: as §2
Mus musculus [21] = assay: Antitumor effect (36 mg/kg) against EO771 mammary adenocarcinoma in mice measured as average weight change on day 7; type: functional; in short: as §1
Thymidylate synthase [22] = molecular target: T3, Thymidylate synthase (Lactobacillus casei, UniProt P00469); assay: The compound was tested for its inhibitory activity (IC50) against thymidylate synthase(TS) derived from Lactobacillus casei; design: species or system Lacticaseibacillus casei
T3 sequence (P00469 whole entry): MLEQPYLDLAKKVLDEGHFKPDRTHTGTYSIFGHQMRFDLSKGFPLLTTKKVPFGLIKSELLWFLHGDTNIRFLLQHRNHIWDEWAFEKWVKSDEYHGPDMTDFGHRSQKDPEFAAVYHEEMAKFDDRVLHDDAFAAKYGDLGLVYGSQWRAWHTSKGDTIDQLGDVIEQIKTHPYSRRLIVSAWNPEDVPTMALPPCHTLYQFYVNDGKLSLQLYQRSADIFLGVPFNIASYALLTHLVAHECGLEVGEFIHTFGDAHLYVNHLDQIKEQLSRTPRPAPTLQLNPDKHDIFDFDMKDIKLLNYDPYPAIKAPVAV

T1 sequence (P04818 whole entry): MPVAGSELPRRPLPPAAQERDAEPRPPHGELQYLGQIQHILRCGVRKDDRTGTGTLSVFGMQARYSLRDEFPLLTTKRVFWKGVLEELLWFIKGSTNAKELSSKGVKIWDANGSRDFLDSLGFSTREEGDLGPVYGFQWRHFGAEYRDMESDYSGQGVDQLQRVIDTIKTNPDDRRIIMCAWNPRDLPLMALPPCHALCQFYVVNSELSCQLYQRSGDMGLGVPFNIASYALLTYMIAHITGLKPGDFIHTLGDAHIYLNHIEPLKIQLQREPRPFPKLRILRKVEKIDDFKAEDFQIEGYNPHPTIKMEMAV

Structure (SMILES): C#CCN(Cc1cnc2nc(N)nc(O)c2c1)c1ccc(C(=O)NC(CCC(=O)O)C(=O)O)cc1 (stereo not given)
- IC50 (HL-60): 721 nM
- IC50 (L1210 [1]): 1500 nM
- IC50 (CCRF S-180): 2350 nM
- IC50 (Thymidylate synthase [2]): 90 nM

Structure (SMILES): CN(Cc1cnc2nc(N)nc(N)c2n1)c1ccc(C(=O)N[C@@H](CCC(=O)O)C(=O)O)cc1 [METHOTREXATE]
- Km (L1210 [4]): 4.86 µM
- AWC (Mus musculus [5]): 0.8 g
- AWC (Mus musculus [6]): -0.4 g
- Toxic deaths (Mus musculus [7]): 0
- Tumor free/total (Mus musculus [8]): 0
- Tumor free/total (Mus musculus [9]): 0
- T/C (Mus musculus [10]): 0.79
- T/C (Mus musculus [11]): 0.74
- k (L1210 [12]): 0.21 min⁻¹
- Deaths/total (Mus musculus [13]): 0

Structure (SMILES): C#CCN(Cc1cnc2nc(N)nc(N)c2c1)c1ccc(C(=O)NC(CCC(=O)O)C(=O)O)cc1 (stereo not given)
- Ki (Dihydrofolate reductase): 0.00585 nM
- Km (L1210 [4]): 1.8 µM
- IC50 (L1210 [1]): 0.64 nM
- k (L1210 [12]): 0.23 min⁻¹

Structure (SMILES): C#CCN(Cc1cnc2nc(N)nc(N)c2c1C)c1ccc(C(=O)NC(CCC(=O)O)C(=O)O)cc1 (stereo not given)
- Ki (Dihydrofolate reductase): 0.00687 nM
- Km (L1210 [4]): 0.57 µM
- IC50 (L1210 [1]): 0.13 nM
- AWC (Mus musculus [14]): -0.6 g
- Tumor free/total (Mus musculus [15]): 2
- Tumor free/total (Mus musculus [16]): 2
- T/C (Mus musculus [17]): 0.08
- T/C (Mus musculus [18]): 0.09
- Deaths/total (Mus musculus [19]): 0
- Toxic deaths (Mus musculus [20]): 0
- AWC (Mus musculus [21]): -1.9 g
- k (L1210 [12]): 0.24 min⁻¹

Second part, the compound after the results:

- IC50 (Thymidylate synthase [3]): 2400 nM
Structure (SMILES): C#CCN(Cc1ccc2nc(N)nc(O)c2n1)c1ccc(C(=O)NC(CCC(=O)O)C(=O)O)cc1 (stereo not given)

- IC50 (HL-60): 5290 nM
- IC50 (L1210 [1]): 2610 nM
- IC50 (CCRF S-180): 1970 nM
Structure (SMILES): C#CCN(Cc1ccc2[nH]c(N)nc(=O)c2c1)c1ccc(C(=O)NC(CCC(=O)O)C(=O)O)cc1 (stereo not given)

- IC50 (Thymidylate synthase [22]): 3900 nM
Structure (SMILES): C#CCN(Cc1cnc2nc(N)[nH]c(=O)c2n1)c1ccc(C(=O)NC(CCC(=O)O)C(=O)O)cc1 (stereo not given)
